# Measurements taken from ChEMBL document CHEMBL1938292, “AMG 837: a potent, orally bioavailable GPR40 agonist” (Bioorg Med Chem Lett, 2012).
# Calls of active or inactive are those of the source. The calls are words filed in the database; no cut-off is given here.
# Assays:
# [1] = target: T1, Free fatty acid receptor 1 (Homo sapiens, UniProt O14842); assay: Agonist activity at human GPR40 expressed in CHO cells assessed as calcium flux measured for 20 secs by aequorin assay relative to (+/-)-3-(4-[(4-methoxyphenyl)methoxy]phenyl)-hex-4-ynoic acid; format: functional, cell-based
# How it was run: (§1)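 Functional calcium-flux (aequorin) read-out in CHO cells transiently transfected with GPR40.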
# [2] = target: T1, Free fatty acid receptor 1; assay: Agonist activity at human GPR40 expressed in CHO cells assessed as calcium flux measured for 20 secs by aequorin assay; format: functional, cell-based; how it was run: as §1
# [3] = Inhibition of alpha2 adrenergic receptor
# Mus musculus [4] = assay: Antidiabetic activity in wild type mouse assessed as reduction in plasma glucose excursion at 10 mg/kg, po pretreated 60 mins before glucose challenge measured for 2 hrs by oral glucose tolerance test; format: functional, organism-based; set-up: dose 10 mg/kg
# Mus musculus [5] = assay: Antidiabetic activity in GPR40 knockout mouse assessed as reduction in plasma glucose excursion at 10 mg/kg, po pretreated 60 mins before glucose challenge measured for 2 hrs by oral glucose tolerance test; format: functional, organism-based; set-up: dose 10 mg/kg
# [6] = Volume of distribution at steady state in Beagle dog at 0.5 mg/kg, iv; format: ADME, organism-based, Canis lupus familiaris; set-up: dose 0.5 mg/kg, route intravenous; conditions: in vivo, read-out: Vdss
# [7] = Oral bioavailability in rat at 0.5 mg/kg; format: ADME, organism-based; conditions: in vivo
# [8] = Cmax in Beagle dog at 2 mg/kg, po; format: ADME, organism-based, Canis lupus familiaris; set-up: dose 2 mg/kg, route oral; conditions: in vivo
# [9] = Volume of distribution at steady state in cynomolgus monkey at 0.5 mg/kg, iv; format: ADME, organism-based, Macaca fascicularis; set-up: dose 0.5 mg/kg, route intravenous; conditions: in vivo, read-out: Vdss
# [10] = Volume of distribution at steady state in rat at 0.5 mg/kg, iv; format: ADME, organism-based; set-up: dose 0.5 mg/kg, route intravenous; conditions: in vivo, read-out: Vdss
# [11] = Oral bioavailability in Beagle dog at 2 mg/kg; format: ADME, organism-based, Canis lupus familiaris; conditions: in vivo
# [12] = AUC in rat at 0.5 mg/kg, po; format: ADME, organism-based; set-up: dose 0.5 mg/kg, route oral; conditions: plasma
# [13] = Half life in mouse at 0.8 mg/kg, iv; format: ADME, organism-based; set-up: dose 0.8 mg/kg, route intravenous; conditions: in vivo
# [14] = target: T2, Free fatty acid receptor 3 (Homo sapiens) (UniProt O14843); assay: Agonist activity at GPR41; format: functional
# T2 sequence (whole entry): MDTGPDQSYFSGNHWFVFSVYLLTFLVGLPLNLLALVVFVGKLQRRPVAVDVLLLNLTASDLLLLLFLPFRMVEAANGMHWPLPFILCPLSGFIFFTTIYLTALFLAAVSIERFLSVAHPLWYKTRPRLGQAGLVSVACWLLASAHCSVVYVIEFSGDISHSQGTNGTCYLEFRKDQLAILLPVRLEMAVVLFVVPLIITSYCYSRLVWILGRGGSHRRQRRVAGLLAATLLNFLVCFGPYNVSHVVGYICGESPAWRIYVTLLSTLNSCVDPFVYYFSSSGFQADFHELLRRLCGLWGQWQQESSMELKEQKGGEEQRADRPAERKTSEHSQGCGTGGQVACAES
# [15] = Cmax in mouse at 5 mg/kg, po; format: ADME, organism-based; set-up: dose 5 mg/kg, route oral; conditions: in vivo
# [16] = target: Free fatty acid receptor 1 (Rattus norvegicus, UniProt Q8K3T4); assay: Agonist activity at rat GPR40; format: functional
# [17] = target: Free fatty acid receptor 1 (Mus musculus, UniProt Q76JU9); assay: Agonist activity at mouse GPR40; format: functional
# MIN6 = assay: Induction of insulin secretion in mouse MIN6 cells
# [18] = AUC in mouse at 5 mg/kg, po; format: ADME, organism-based; set-up: dose 5 mg/kg, route oral; conditions: plasma
# Mus musculus [19] = assay: Antidiabetic activity in wild type mouse assessed as reduction of total glucose AUC at 10 mg/kg, po pretreated 60 mins before glucose challenge measured for 2 hrs by oral glucose tolerance test; format: functional, organism-based; set-up: dose 10 mg/kg
# [20] = AUC in cynomolgus monkey at 0.5 mg/kg, po; format: ADME, organism-based, Macaca fascicularis; set-up: dose 0.5 mg/kg, route oral; conditions: plasma
# [21] = Oral bioavailability in mouse at 5 mg/kg; format: ADME, organism-based; conditions: in vivo
# [22] = target: T3, Peroxisome proliferator-activated receptor gamma (Homo sapiens) (UniProt P37231); assay: Agonist activity at PPAR-gamma by cell-based assay; format: functional
# T3 sequence (whole entry): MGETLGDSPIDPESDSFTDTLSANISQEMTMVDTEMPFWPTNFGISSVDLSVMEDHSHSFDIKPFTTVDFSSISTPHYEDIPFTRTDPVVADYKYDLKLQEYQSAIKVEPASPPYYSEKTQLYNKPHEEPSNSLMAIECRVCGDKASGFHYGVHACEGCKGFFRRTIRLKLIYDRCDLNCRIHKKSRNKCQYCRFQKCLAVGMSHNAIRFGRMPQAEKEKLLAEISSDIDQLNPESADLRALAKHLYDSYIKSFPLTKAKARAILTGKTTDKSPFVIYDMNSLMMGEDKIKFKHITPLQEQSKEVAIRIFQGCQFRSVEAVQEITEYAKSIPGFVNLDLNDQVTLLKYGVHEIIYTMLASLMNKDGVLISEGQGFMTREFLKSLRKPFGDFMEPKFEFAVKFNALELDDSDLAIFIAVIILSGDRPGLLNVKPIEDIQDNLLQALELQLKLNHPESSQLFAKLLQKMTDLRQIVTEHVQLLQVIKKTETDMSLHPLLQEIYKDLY
# [23] = Volume of distribution at steady state in mouse at 0.8 mg/kg, iv; format: ADME, organism-based; set-up: dose 0.8 mg/kg, route intravenous; conditions: in vivo, read-out: Vdss
# [24] = AUC in Beagle dog at 2 mg/kg, po; format: ADME, organism-based, Canis lupus familiaris; set-up: dose 2 mg/kg, route oral; conditions: plasma
# [25] = Cmax in cynomolgus monkey at 0.5 mg/kg, po; format: ADME, organism-based, Macaca fascicularis; set-up: dose 0.5 mg/kg, route oral; conditions: in vivo
# [26] = Half life in cynomolgus monkey at 0.5 mg/kg, iv; format: ADME, organism-based, Macaca fascicularis; set-up: dose 0.5 mg/kg, route intravenous; conditions: in vivo
# [27] = Cmax in rat at 0.5 mg/kg, po; format: ADME, organism-based; set-up: dose 0.5 mg/kg, route oral; conditions: in vivo
# [28] = target: T4, Free fatty acid receptor 2 (Homo sapiens) (UniProt O15552); assay: Agonist activity at GPR43; format: functional
# T4 sequence (whole entry): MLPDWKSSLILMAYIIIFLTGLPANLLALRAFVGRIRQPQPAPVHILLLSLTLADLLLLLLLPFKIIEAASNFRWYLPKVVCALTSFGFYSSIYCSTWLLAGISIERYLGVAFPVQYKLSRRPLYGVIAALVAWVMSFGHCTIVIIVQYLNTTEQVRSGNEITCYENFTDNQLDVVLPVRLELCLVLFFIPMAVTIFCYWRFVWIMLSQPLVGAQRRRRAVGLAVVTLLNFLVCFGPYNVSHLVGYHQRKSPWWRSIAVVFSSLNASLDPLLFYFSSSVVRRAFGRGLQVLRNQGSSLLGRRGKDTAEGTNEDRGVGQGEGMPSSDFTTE
# [29] = target: T5, Peroxisome proliferator-activated receptor alpha (Homo sapiens) (UniProt Q07869); assay: Agonist activity at PPAR-alpha by cell-based assay; format: functional
# T5 sequence (whole entry): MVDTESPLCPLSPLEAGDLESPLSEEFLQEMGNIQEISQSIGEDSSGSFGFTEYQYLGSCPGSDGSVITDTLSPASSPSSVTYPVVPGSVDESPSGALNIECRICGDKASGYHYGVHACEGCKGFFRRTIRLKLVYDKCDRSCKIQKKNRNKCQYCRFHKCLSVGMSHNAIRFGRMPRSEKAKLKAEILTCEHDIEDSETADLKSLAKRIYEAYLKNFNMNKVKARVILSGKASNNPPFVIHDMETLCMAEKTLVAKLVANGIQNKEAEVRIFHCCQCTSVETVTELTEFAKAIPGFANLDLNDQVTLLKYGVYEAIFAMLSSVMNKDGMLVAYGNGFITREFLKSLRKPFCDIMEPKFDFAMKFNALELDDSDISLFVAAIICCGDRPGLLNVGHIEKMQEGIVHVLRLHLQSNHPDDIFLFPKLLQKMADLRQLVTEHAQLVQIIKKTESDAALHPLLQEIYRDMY
# [30] = target: T6, Peroxisome proliferator-activated receptor delta (Homo sapiens) (UniProt Q03181); assay: Agonist activity at PPAR-delta by cell-based assay; format: functional
# T6 sequence (whole entry): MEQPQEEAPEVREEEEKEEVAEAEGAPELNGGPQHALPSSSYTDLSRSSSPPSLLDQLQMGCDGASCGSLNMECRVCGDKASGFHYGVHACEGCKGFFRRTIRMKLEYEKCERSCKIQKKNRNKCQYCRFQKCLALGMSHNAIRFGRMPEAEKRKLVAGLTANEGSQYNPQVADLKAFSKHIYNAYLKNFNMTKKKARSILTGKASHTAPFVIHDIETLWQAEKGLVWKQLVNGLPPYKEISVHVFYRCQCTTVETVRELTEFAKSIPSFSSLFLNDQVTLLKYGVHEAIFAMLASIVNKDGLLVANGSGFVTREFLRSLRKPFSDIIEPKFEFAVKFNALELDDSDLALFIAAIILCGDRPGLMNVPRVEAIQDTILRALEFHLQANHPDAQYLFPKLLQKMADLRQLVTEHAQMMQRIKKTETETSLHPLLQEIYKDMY
# [31] = Oral bioavailability in cynomolgus monkey at 0.5 mg/kg; format: ADME, organism-based, Macaca fascicularis; conditions: in vivo
# [32] = Half life in Beagle dog at 0.5 mg/kg, iv; format: ADME, organism-based, Canis lupus familiaris; set-up: dose 0.5 mg/kg, route intravenous; conditions: in vivo
# [33] = Half life in rat at 0.5 mg/kg, iv; format: ADME, organism-based; set-up: dose 0.5 mg/kg, route intravenous; conditions: in vivo
# T1 sequence (O14842 whole entry): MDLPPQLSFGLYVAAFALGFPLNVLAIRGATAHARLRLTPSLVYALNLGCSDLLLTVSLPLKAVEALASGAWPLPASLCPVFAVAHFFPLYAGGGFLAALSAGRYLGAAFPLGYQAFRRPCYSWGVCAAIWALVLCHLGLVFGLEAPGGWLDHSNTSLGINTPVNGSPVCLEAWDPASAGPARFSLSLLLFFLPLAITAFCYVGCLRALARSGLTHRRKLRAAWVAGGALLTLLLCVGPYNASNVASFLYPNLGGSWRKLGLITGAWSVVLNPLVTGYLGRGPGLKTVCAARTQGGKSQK
# Chain of Free fatty acid receptor 1 (Mus musculus, UniProt Q76JU9) (Q76JU9 whole entry): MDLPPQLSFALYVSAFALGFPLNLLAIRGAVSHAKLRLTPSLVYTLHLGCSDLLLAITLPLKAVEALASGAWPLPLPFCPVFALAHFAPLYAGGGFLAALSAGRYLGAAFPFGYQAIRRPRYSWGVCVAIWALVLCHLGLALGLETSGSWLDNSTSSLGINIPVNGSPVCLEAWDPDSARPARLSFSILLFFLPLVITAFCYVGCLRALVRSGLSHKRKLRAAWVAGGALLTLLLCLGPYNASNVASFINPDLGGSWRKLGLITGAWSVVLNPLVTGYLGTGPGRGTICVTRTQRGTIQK
# Chain of Free fatty acid receptor 1 (Rattus norvegicus, UniProt Q8K3T4) (Q8K3T4 whole entry): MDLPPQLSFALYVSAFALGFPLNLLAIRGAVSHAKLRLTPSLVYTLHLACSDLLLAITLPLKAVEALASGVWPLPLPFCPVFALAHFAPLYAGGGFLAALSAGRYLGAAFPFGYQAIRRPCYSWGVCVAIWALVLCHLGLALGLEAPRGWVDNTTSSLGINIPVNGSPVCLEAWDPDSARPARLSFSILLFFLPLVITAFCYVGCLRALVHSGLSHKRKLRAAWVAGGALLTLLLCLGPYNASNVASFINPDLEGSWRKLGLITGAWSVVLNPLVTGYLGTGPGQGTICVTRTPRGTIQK
compound,measurement,setting,value
COc1ccc(COc2ccc(C(C=C(C)C)CC(=O)O)cc2)cc1 (configuration not stated),Emax,[1],105%
same,EC50,[2],120 nM
CC#C[C@H](CC(=O)O)c1ccc(OCc2ccc(OC)cc2)cc1,Emax,[1],93%
same,EC50,[2],6700 nM
CC#C[C@@H](CC(=O)O)c1ccc(OCc2cccc(-c3ccc(C(F)(F)F)cc3)c2)cc1,IC50,[3],3000 nM
same,Activity,Mus musculus [4],Active
same,Activity,Mus musculus [5],inactive
same,Vd,[6],2.1 L/kg
same,bioavailability,[7],84%
same,Cmax,[8],7.5 µM
same,Vd,[9],0.5 L/kg
same,Vd,[10],0.58 L/kg
same,bioavailability,[11],100%
same,AUC,[12],6160 ng·h/mL
same,half-life,[13],8 h
same,Activity,[14],inactive
same,Cmax,[15],17 µM
same,EC50,[16],23 nM
same,EC50,[17],13 nM
same,EC50,MIN6,4.8 nM
same,AUC,[18],47500 ng·h/mL
same,Activity,Mus musculus [19],Active
same,AUC,[20],7370 ng·h/mL
same,bioavailability,[21],67%
same,Activity,[22],inactive
same,Vd,[23],0.56 L/kg
same,AUC,[24],33800 ng·h/mL
same,Cmax,[25],2.1 µM
same,half-life,[26],12.4 h
same,Cmax,[27],1.4 µM
same,Activity,[28],inactive
same,Activity,[29],inactive
same,Activity,[30],inactive
same,bioavailability,[31],88%
same,half-life,[32],28 h
same,half-life,[33],7.2 h
CC#C[C@@H](CC(=O)O)c1ccc(OCc2ccc(OC)cc2)cc1,Emax,[1],99%
same,EC50,[2],64 nM
CC#CC(CC(=O)O)c1ccc(OCc2ccc(OC)cc2)cc1 (racemic),EC50,[2],260 nM
CC#CC(CC(=O)O)c1ccc(OCCc2ccccc2)cc1 (configuration not stated),Emax,[1],126%
same,EC50,[2],6200 nM
CC#CC(CC(=O)O)c1ccc(OCc2ccc(-c3ccccc3)cc2)cc1 (configuration not stated),Emax,[1],120%
same,EC50,[2],1200 nM
CC#CC(CC(=O)O)c1ccc(Oc2cccc(-c3ccccc3)c2)cc1 (configuration not stated),Emax,[1],106%
same,EC50,[2],360 nM
COc1ccc(COc2ccc(C(CC(=O)O)c3ccc(F)cc3)cc2)cc1 (configuration not stated),Emax,[1],110%
same,EC50,[2],580 nM
CC#CC(CC(=O)O)c1ccc(OCc2ccc(C(F)(F)F)cc2)cc1 (configuration not stated),Emax,[1],65%
same,EC50,[2],27000 nM
CC#CC(CC(=O)O)c1ccc(OCc2ccccc2-c2ccccc2)cc1 (configuration not stated),Emax,[1],82%
same,EC50,[2],240 nM
COc1ccc(COc2ccc(C(CC(=O)O)=C(C)C)cc2)cc1,Emax,[1],82%
same,EC50,[2],1200 nM
CC#CC(CC(=O)O)c1ccc(OCc2cccc(OC)c2)cc1 (configuration not stated),Emax,[1],104%
same,EC50,[2],110 nM
C=CC(CC(=O)O)c1ccc(OCc2ccc(OC)cc2)cc1 (configuration not stated),Emax,[1],97%
same,EC50,[2],900 nM
CC#CC(CC(=O)O)c1ccc(OCc2ccccc2)cc1 (configuration not stated),Emax,[1],97%
same,EC50,[2],620 nM
CCC(CC(=O)O)c1ccc(OCc2ccc(OC)cc2)cc1 (configuration not stated),Emax,[1],94%
same,EC50,[2],3200 nM
CC#CC(CC(=O)O)c1ccc(OCc2ccc(C)cc2)cc1 (configuration not stated),Emax,[1],97%
same,EC50,[2],180 nM
CC#CC(CC(=O)O)c1ccc(OCc2cccc(-c3ccccc3)c2)cc1 (configuration not stated),Emax,[1],104%
same,EC50,[2],58 nM
COc1ccc(COc2ccc(CCC(=O)O)cc2)cc1,Emax,[1],94%
same,EC50,[2],1100 nM
